From ChEMBL document CHEMBL1157214, “Anti-HIV agents 45(1) and antitumor agents 205.(2) two new sesquiterpenes, leitneridanins A and B, and the cytotoxic and anti-HIV principles from Leitneria floridana” (J Nat Prod, 2000)
In brackets after ≈: the same amount, converted by molar mass.

Key:
[1] = tested on: H9; experiment: Growth inhibition of human H9 cells; assay type: cell-based
[2] = tested on: Human immunodeficiency virus; experiment: Inhibition of HIV replication in human H9 cells; assay type: functional, organism-based; conditions: Human immunodeficiency virus 1, H9
[3] = tested on: SK-MEL-2; experiment: Cytotoxicity against human SK-MEL-2 cells after 3 days by SRB assay; assay type: functional; conditions: for EC50: Homo sapiens, SK-MEL-2, 72 h, read-out: ED50 (the source's name)
[4] = Therapeutic index, ratio of IC50 for human H9 cells to EC50 for HIV; assay type: cell-based; conditions: read-out: Ratio IC50/EC50
[5] = tested on: HCT-8; experiment: Cytotoxicity against human HCT8 cells after 3 days by SRB assay; assay type: functional; conditions: HCT-8, 72 h, read-out: ED50 (the source's name)
Method in brief: (§1)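 Human tumour lines from the Lineberger Comprehensive Cancer Center (UNC-CH). Selected samples were then run over a dose range in triplicate for three days. Growth was read by SRB absorbance at 562 nm. ED50 is the concentration giving a 50% fall in absorbance versus untreated cells.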

[6] = tested on: MCF7; experiment: Cytotoxicity against human MCF7 cells after 3 days by SRB assay; assay type: functional; conditions: MCF7, 72 h, read-out: ED50 (the source's name); method in brief: as §1
[7] = tested on: CAKI-1; experiment: Cytotoxicity against human CAKI1 cells after 3 days by SRB assay; assay type: functional; conditions: CAKI-1, 72 h, read-out: ED50 (the source's name); method in brief: as §1
[8] = tested on: KB; experiment: Cytotoxicity against human KB cells after 3 days by SRB assay; assay type: functional; conditions: 72 h, read-out: ED50 (the source's name); method in brief: as §1
[9] = tested on: A549; experiment: Cytotoxicity against human A549 cells after 3 days by SRB assay; assay type: functional; conditions: A549, 72 h, read-out: ED50 (the source's name); method in brief: as §1

Compound: COc1cnc2ccc(=O)n3c4ccccc4c1c23
- IC50 [1]: > 100 µg/mL
- EC50 [2]: 0.256 µg/mL (≈ 1.02 µM)
- inhibition (INH) [3]: 46%
- EC50 [3]: > 20 µg/mL
- selectivity ratio [4]: > 391
- EC50 [5]: 3.6 µg/mL (≈ 14.4 µM)
- EC50 [6]: 13.5 µg/mL (≈ 53.9 µM)
- EC50 [7]: 3.6 µg/mL (≈ 14.4 µM)
- EC50 [8]: 3.6 µg/mL (≈ 14.4 µM)
- EC50 [9]: 4.3 µg/mL (≈ 17.2 µM)

Compound: COc1cc2nccc3c4ccccc4n(c1=O)c23 [5-METHOXYCANTHINONE]
- EC50 [3]: 17 µg/mL (≈ 67.9 µM)
- EC50 [5]: 2.5 µg/mL (≈ 9.99 µM)
- EC50 [6]: 5 µg/mL (≈ 20 µM)
- EC50 [7]: 4.4 µg/mL (≈ 17.6 µM)
- EC50 [8]: 2.9 µg/mL (≈ 11.6 µM)
- EC50 [9]: 3.1 µg/mL (≈ 12.4 µM)

Compound: CC[C@](C)(OC(C)=O)C(=O)O[C@H]1C(=O)O[C@@H]2C[C@H]3C(C)=CC(=O)[C@@H](O)[C@]3(C)[C@H]3[C@@H](O)[C@H](O)[C@@]4(C)OC[C@]32[C@@H]14 [QUASSIMARIN]
- EC50 [3]: 0.05 µg/mL (≈ 0.0932 µM)
- EC50 [5]: 0.012 µg/mL (≈ 0.0224 µM)
- EC50 [6]: 0.006 µg/mL (≈ 0.0112 µM)
- EC50 [7]: 0.05 µg/mL (≈ 0.0932 µM)
- EC50 [8]: 0.06 µg/mL (≈ 0.112 µM)
- EC50 [9]: 0.03 µg/mL (≈ 0.0559 µM)

Compound: CC[C@@H](C)C(=O)O[C@H]1C(=O)O[C@@H]2C[C@H]3C(C)=CC(=O)[C@@H](O)[C@]3(C)[C@H]3[C@@H](O)[C@H](O)[C@]4(C)OC[C@]32[C@@H]14 [SIMALIKALACTONE D]
- EC50 [3]: 0.13 µg/mL (≈ 0.272 µM)
- EC50 [5]: 0.013 µg/mL (≈ 0.0272 µM)
- EC50 [6]: 0.014 µg/mL (≈ 0.0293 µM)
- EC50 [7]: 0.26 µg/mL (≈ 0.543 µM)
- EC50 [8]: 0.018 µg/mL (≈ 0.0376 µM)
- EC50 [9]: 0.04 µg/mL (≈ 0.0836 µM)
